Data set [1] relates to MPTP-induced PD model. Nature of the data set: Dopamine and its metabolites in the striatum. It counts as in vivo, C57BL/6J mice. The settings on record: for dopamine levels: L-Dopa 4.95 mg/kg, ECH 13 mg/kg.
The nature of data set [2]: Evans blue BBB integrity test. The settings on record: Evans blue 50 mg/kg intravenously, 30 minutes. It counts as in vivo, mice.
In a further data set the test system is bEnd.3 monolayer. Nature of the data set: In vitro BBB penetration, transwell model. The conditions noted are these: 2 μg/mL.
The test system of data set [3] is MPTP-induced PD model. Nature of the data set: Tyrosine hydroxylase immunohistochemical staining. It counts as in vivo, C57BL/6J mice. In outline:
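In the same MPTP model (30 mg/kg/day i.p., 5 days; daily i.v. test compound), perfused brains were cut into 5 μm coronal sections. These were incubated with rabbit polyclonal anti-TH (1:400, PBS) overnight at 4°C, then HRP secondary (1:200), with DAB detection. Striatal TH fiber immunoreactivity was quantified by image analysis. TH-positive neurons were counted in every sixth section through the substantia nigra.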

The subject of data set [4] is MPTP-induced PD model. Nature of the data set: Behavioral assays. It counts as in vivo, C57BL/6J mice. In outline: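 Male C57BL/6J mice (8 weeks, 22–25 g), 12 per cohort, given MPTP 30 mg/kg/day i.p. in 0.9% saline for 5 days, with daily i.v. test compound (13 mg/kg, free or liposomal), L-Dopa 4.95 mg/kg or saline. On day 16: 10-min video-tracked open field (50 cm box, 30×30 cm centre) and vertical pole descent (1.5 cm × 55 cm, head up; T-turn, T-total). n=8, mean ± SD.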

The subject of data set [5] is MPTP-induced PD model. Nature of the data set: Oxidative stress assay in the striatum. The settings on record: vs MPTP cohort. It is filed as in vivo, C57BL/6J mice. An outline of the steps: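 The MPTP mouse model used male C57BL/6J mice given 30 mg/kg/day i.p. for 5 days, with daily i.v. test compound at 13 mg/kg. After day-16 behaviour and perfusion, striatum was homogenised in 1% triton (1 g/9 mL) and spun at 15294 g, 4°C, 10 min. SOD, GSH-PX and MDA in the supernatant were measured with commercial kits per the manufacturer.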

Setting [6] is: open-field test, day 16, vs MPTP-treated mice.
Where [7] appears, read: pole test, day 16, vs MPTP-treated cohort.

With `CN1CC=C(c2ccccc2)CC1` [MPTP, 1-methyl-4-phenyl-1,2,3,6-tetrahydropyridine], in the data set on MPTP-induced PD model [1] (MPTP 30 mg/kg i.p. five days), the “dopamine levels, reduction compared to the control” value is 2.65 fold and the dopamine levels is reported as 0.95 ± 0.15 ng/mg of wet striatum tissue. Besides, the “BBB integrity (Evans blue levels in brain tissue)” value in data set [2] is recorded as “did not compromise BBB integrity”.

As to `O=C([O-])c1ccccc1-c1c2ccc(=O)cc-2oc2cc([O-])ccc12.[Na+].[Na+]` [fluorescein sodium], the apparent permeability coefficient with bEnd.3 monolayer is given as 6.92 ± 3.92×10^−6 cm/s.

As to Echinacoside [Free ECH], in the data set with MPTP-induced PD model [1] (MPTP 30 mg/kg i.p. five days), the dopamine levels is reported as 1.27 ± 0.36 ng/mg of wet striatum tissue. Further, in the data set with MPTP-induced PD model [3] (compared to the MPTP cohort / other treatments), the “neuroprotection (TH immunohistochemistry)” value is recorded as “did not provide significant neuroprotection”.

As to `N[C@@H](Cc1ccc(O)c(O)c1)C(=O)O` [L-Dopa, levodopa], in the data set on MPTP-induced PD model [4] (setting [6]), the average speed entry is recorded as “increased”, the “movement within the central area” value is given as “significantly improved”, the “percentage of time spent in the center” value is given as “increased” and the time spent immobile result is given as “decreasing”. For the same compound, the total distance traveled result with MPTP-induced PD model [4] (setting [6]) is recorded as “increased”. In addition, in the data set with MPTP-induced PD model [4] (setting [7]), the T-total entry was “significantly reduced” and the T-turn result is on record as “significantly reduced”. Besides, in the data set on MPTP-induced PD model [1], the “DOPAC levels, increase compared to the MPTP cohort” value is given as 1.59 fold and the “HVA levels, increase compared to the MPTP cohort” value amounted to 1.63 fold. The dopamine levels in the data set on MPTP-induced PD model [1] (MPTP 30 mg/kg i.p. five days) is recorded as 1.27 ± 0.09 ng/mg of wet striatum tissue. In the data set with MPTP-induced PD model [5], the GSH-PX levels entry is “significantly elevated”, the MDA levels result was “reducing” and the SOD levels entry is “significantly elevated”. Besides, the “MPTP-induced reduction in TH immunoreactivity in the striatum” value in the data set on MPTP-induced PD model [3] (striatum) was “effectively counteracted”. Besides, in the data set on MPTP-induced PD model [3] (substantia nigra), the “TH-positive neuron counts in the substantia nigra” value is listed as “partially restored”.

These data come from PMC11342948 (International Journal of Nanomedicine, 2024).
